Test results taken from ChEMBL document CHEMBL4342485, “Discovery of Potent Benzolactam IRAK4 Inhibitors with Robust in Vivo Activity” (ACS Med Chem Lett, 2020).
The source made the active and inactive calls. The calls are words filed in the database; no cut-off is given here.

Columns and labels:
[1] = target: T1, Interleukin-1 receptor-associated kinase 4 (Homo sapiens, UniProt Q9NWZ3); assay: Inhibition of recombinant full-length N-terminal His6-tagged human IRAK4 expressed in baculovirus expression system using H-KKARFSRFAGSSPSQSSMVAR peptide as substrate after 90 mins by fluorescence polarisation assay
T1 sequence (Q9NWZ3 whole entry): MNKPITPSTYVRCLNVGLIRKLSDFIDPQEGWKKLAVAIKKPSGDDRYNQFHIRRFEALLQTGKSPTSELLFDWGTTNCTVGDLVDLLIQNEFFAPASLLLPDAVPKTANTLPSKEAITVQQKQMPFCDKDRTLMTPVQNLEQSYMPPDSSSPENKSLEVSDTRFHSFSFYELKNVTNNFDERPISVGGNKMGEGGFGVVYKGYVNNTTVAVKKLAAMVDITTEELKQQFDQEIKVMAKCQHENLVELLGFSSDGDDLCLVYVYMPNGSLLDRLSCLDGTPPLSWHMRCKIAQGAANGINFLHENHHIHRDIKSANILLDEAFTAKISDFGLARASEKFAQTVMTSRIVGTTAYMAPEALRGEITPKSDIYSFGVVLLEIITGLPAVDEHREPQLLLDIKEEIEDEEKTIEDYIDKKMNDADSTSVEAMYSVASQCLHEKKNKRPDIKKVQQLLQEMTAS

[2] = Protein binding in human plasma at 5 uM incubated for 6 hrs by red equilibrium dialysis based LC-MS/MS analysis; format: ADME, cell-free
[3] = Apparent permeability across apical to basolateral side in dog MDCKI cells at 10 uM measured after 60 to 180 mins by lucifer yellow dye based LC-MS/MS analysis; format: ADME, cell-based, Canis lupus familiaris; details: MDCK
Procedure, shortened: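 Apical-to-basolateral permeability measured in Madin–Darby canine kidney (MDCK) cell monolayers; reported in ×10–6 cm/s.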

[4] = Clearance in mouse plasma at 1 mg/kg, iv or po; format: ADME, organism-based
[5] = Clearance in rat plasma at 1 mg/kg, iv or po; format: ADME, organism-based
[6] = Clearance in dog plasma at 1 mg/kg, iv or po; format: ADME, organism-based, Canis lupus familiaris
[7] = Clearance in cynomolgus monkey plasma at 1 mg/kg, iv or po; format: ADME, organism-based, Macaca fascicularis
[8] = Volume of distribution at steady state in mouse at 1 mg/kg, iv or po; format: ADME, organism-based; details: in vivo, read-out: Vdss
[9] = Volume of distribution at steady state in rat at 1 mg/kg, iv or po; format: ADME, organism-based; details: in vivo, read-out: Vdss
[10] = Volume of distribution at steady state in dog at 1 mg/kg, iv or po; format: ADME, organism-based, Canis lupus familiaris; details: in vivo, read-out: Vdss
[11] = Volume of distribution at steady state in cynomolgus monkey at 1 mg/kg, iv or po; format: ADME, organism-based, Macaca fascicularis; details: in vivo, read-out: Vdss
[12] = Half life in mouse at 1 mg/kg, iv or po; format: ADME, organism-based; details: in vivo
[13] = Half life in rat at 1 mg/kg, iv or po; format: ADME, organism-based; details: in vivo
[14] = Half life in dog at 1 mg/kg, iv or po; format: ADME, organism-based, Canis lupus familiaris; details: in vivo
[15] = Half life in cynomolgus monkey at 1 mg/kg, iv or po; format: ADME, organism-based, Macaca fascicularis; details: in vivo
[16] = AUC (infinity) in mouse at 1 mg/kg, iv or po; format: ADME, organism-based; details: in vivo
[17] = AUC (infinity) in rat at 1 mg/kg, iv or po; format: ADME, organism-based; details: in vivo
Procedure, shortened: (§1)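 Separate intravenous and oral PK studies, each dosed at 1 mg/kg. Plasma AUC was extrapolated to infinity and reported in µM*h. Half-life and oral bioavailability were derived from the same studies.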

[18] = AUC (infinity) in dog at 1 mg/kg, iv or po; format: ADME, organism-based, Canis lupus familiaris; details: in vivo; procedure, shortened: as §1
[19] = AUC (infinity) in cynomolgus monkey at 1 mg/kg, iv or po; format: ADME, organism-based, Macaca fascicularis; details: in vivo; procedure, shortened: as §1
[20] = Oral bioavailability in mouse at 1 mg/kg; format: ADME, organism-based; details: in vivo
[21] = Oral bioavailability in rat at 1 mg/kg; format: ADME, organism-based; details: in vivo
[22] = Oral bioavailability in dog at 1 mg/kg; format: ADME, organism-based, Canis lupus familiaris; details: in vivo
[23] = Oral bioavailability in cynomolgus monkey at 1 mg/kg; format: ADME, organism-based, Macaca fascicularis; details: in vivo
Mus musculus [24] = assay: In vivo inhibition of IRAK4 in R848-induced C57BL/6 mouse assessed as IFN alpha levels at 33.3 mg/kg, po administered as nanosuspension at 1 hr prior to R848 challenge and measured after 1 hr by ELISA relative to control; format: functional; design: scale not given: the % may be the effect or the level left
Procedure, shortened: (§2)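 C57 black 6 mice were given vehicle or compound as a nanosuspension in MCT (0.5% methyl-cellulose/0.2% tween-80) across a dose range, 1 h before TLR7/8 agonist R848 (resiquimod) stimulation. Blood was drawn 1 h after R848, which is 2 h after compound. Plasma IFNα was measured by ELISA against vehicle-treated, R848-stimulated animals. Plasma drug levels were taken at the same time.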

Mus musculus [25] = assay: In vivo inhibition of IRAK4 in R848-induced C57BL/6 mouse assessed as IFN alpha levels at 11.1 mg/kg, po administered as nanosuspension at 1 hr prior to R848 challenge and measured after 1 hr by ELISA relative to control; format: functional; design: scale not given: the % may be the effect or the level left; procedure, shortened: as §2
Mus musculus [26] = assay: In vivo inhibition of IRAK4 in R848-induced C57BL/6 mouse assessed as IFN alpha levels at 3.7 mg/kg, po administered as nanosuspension at 1 hr prior to R848 challenge and measured after 1 hr by ELISA relative to control; format: functional; design: scale not given: the % may be the effect or the level left; procedure, shortened: as §2
Mus musculus [27] = assay: In vivo inhibition of IRAK4 in R848-induced C57BL/6 mouse assessed as IFN alpha levels at 1.2 mg/kg, po administered as nanosuspension at 1 hr prior to R848 challenge and measured after 1 hr by ELISA relative to control; format: functional; design: scale not given: the % may be the effect or the level left; procedure, shortened: as §2
Mus musculus [28] = assay: In vivo inhibition of IRAK4 in R848-induced po dosed C57BL/6 mouse assessed as inhibition of TNFalpha secretion administered as nanosuspension at 1 hr prior to R848 challenge and measured after 1 hr by ELISA; format: functional, organism-based
Procedure, shortened: (§3)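 C57 black 6 mice dosed with vehicle or nanosuspension in 0.5% methyl-cellulose/0.2% tween-80 across a dose range 1 h before stimulation with TLR7/8 agonist R848; blood sampled 1 h after R848 (2 h post-dose). Plasma IFNα, IL-6 and TNFα measured, IFNα by ELISA; compound plasma levels also determined.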

Mus musculus [29] = assay: In vivo inhibition of IRAK4 in R848-induced po dosed C57BL/6 mouse assessed as inhibition of IL-6 secretion administered as nanosuspension at 1 hr prior to R848 challenge and measured after 1 hr by ELISA; format: functional, organism-based; procedure, shortened: as §3
Mus musculus [30] = assay: In vivo inhibition of IRAK4 in R848-induced po dosed C57BL/6 mouse assessed as inhibition of IFN alpha secretion administered as nanosuspension at 1 hr prior to R848 challenge and measured after 1 hr by ELISA; format: functional, organism-based; procedure, shortened: as §3
[31] = Protein binding in mouse plasma at 5 uM incubated for 6 hrs by red equilibrium dialysis based LC-MS/MS analysis; format: ADME, cell-free; details: read-out: PPB (converted)
[32] = Protein binding in rat plasma at 5 uM incubated for 6 hrs by red equilibrium dialysis based LC-MS/MS analysis; format: ADME, cell-free; details: read-out: PPB (converted)
[33] = Protein binding in dog plasma at 5 uM incubated for 6 hrs by red equilibrium dialysis based LC-MS/MS analysis; format: ADME, cell-free, Canis lupus familiaris; details: read-out: PPB (converted)
[34] = Protein binding in cynomolgus monkey plasma at 5 uM incubated for 6 hrs by red equilibrium dialysis based LC-MS/MS analysis; format: ADME, cell-free, Macaca fascicularis; details: read-out: PPB (converted)
Mus musculus [35] = assay: In vivo inhibition of IRAK4 in R848-induced C57BL/6 mouse assessed as inhibition of TNF alpha secretion at 3 mg/kg, po administered as nanosuspension at 1 hr prior to R848 challenge and measured after 1 hr by ELISA; format: functional, organism-based; procedure, shortened: as §3
Mus musculus [36] = assay: In vivo inhibition of IRAK4 in R848-induced C57BL/6 mouse assessed as IL6 level at 100 mg/kg, po administered as nanosuspension at 1 hr prior to R848 challenge and measured after 1 hr by ELISA relative to control; format: functional; design: scale not given: the % may be the effect or the level left
Procedure, shortened: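 C57 black 6 mice were pretreated with vehicle or a compound nanosuspension in 0.5% methyl-cellulose/0.2% tween-80 over a dose range, 1 h before R848 stimulation. Blood was sampled 1 h post-R848, and IL-6 and TNFα levels were compared with vehicle-treated, R848-stimulated mice.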

[37] = target: T1, Interleukin-1 receptor-associated kinase 4

Structure (SMILES): CC(C)(O)[C@H](F)CN1Cc2cc(NC(=O)c3cnn4cccnc34)c(N3CCOCC3)cc2C1=O
- Ki [1]: 1.4 nM
- PPB [2]: 72.4%
- Papp A→B at 10 µM [3]: 9.1 to 9.2 ×10⁻⁶ cm/s
- clearance [4]: 29 mL/min/kg
- clearance [5]: 9.2 mL/min/kg
- clearance [6]: 11.3 mL/min/kg
- clearance [7]: 15.8 mL/min/kg
- Vd [8]: 2.2 L/kg
- Vd [9]: 0.95 L/kg
- Vd [10]: 3.7 L/kg
- Vd [11]: 3.7 L/kg
- half-life [12]: 1.9 h
- half-life [13]: 1.6 h
- half-life [14]: 4.1 h
- half-life [15]: 5.4 h
- AUC(0-inf) [16]: 1.2 µM·h
- AUC(0-inf) [17]: 3.8 µM·h
- AUC(0-inf) [18]: 3.1 µM·h
- AUC(0-inf) [19]: 2.2 µM·h
- bioavailability [20]: 34%
- bioavailability [21]: 31%
- bioavailability [22]: 109%
- bioavailability [23]: 47%
- Activity (Mus musculus [24]): -53%
- Activity (Mus musculus [25]): -45%
- Activity (Mus musculus [26]): -24%
- Activity (Mus musculus [27]): -12%
- inhibition (Mus musculus [28]): Dose-dependent effect
- inhibition (Mus musculus [29]): Dose-dependent effect
- inhibition (Mus musculus [30]): Dose-dependent effect
- fraction unbound at 6 h, 5 µM [31]: 0.058
- fraction unbound at 6 h, 5 µM [32]: 0.086
- fraction unbound at 6 h, 5 µM [33]: 0.224
- fraction unbound at 6 h, 5 µM [34]: 0.332
- inhibition (Mus musculus [35]): Active
- Activity (Mus musculus [36]): -64%
- IC50 [37]: 190 nM
